Assay results: ChEMBL document CHEMBL1146355, “Synthesis and cytotoxic evaluation of C-9 oxidized podophyllotoxin derivatives” (Bioorg Med Chem, 2007)

How the values were obtained:
Assay type in all cases: functional, cell-based
HT-29 = test: Cytotoxicity against human HT29 cells after 4 days; details: HT-29, 96 h
Procedure, shortened: (§1)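 Cells seeded at 2 × 10⁴/well in MEM with 10% FCS containing the compound at different concentrations. Incubated 4 days at 37 °C under 10% CO₂ and 98% humidity. Drug-free control wells were counted daily to confirm exponential growth. Read-out was crystal violet staining, then inhibition estimated by comparison with controls.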

A549 = test: Cytotoxicity against human A549 cells after 4 days; details: A549, 96 h; procedure, shortened: as §1
[1] = Cytotoxicity against human MEL28 cells after 4 days; details: SK-MEL-28, 96 h; procedure, shortened: as §1
P388 = test: Cytotoxicity against mouse P388 cells after 4 days; details: P388, 96 h
Procedure, shortened: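 Murine leukaemia cells seeded at 1 × 10⁴/well in MEM with 10% FCS containing the compound at different concentrations. Incubated 4 days at 37 °C under 10% CO₂ and 98% humidity, with drug-free controls counted daily to confirm exponential growth. Inhibition judged by inverted microscopy against controls, with no staining.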

Structure (SMILES)	IC50 (HT-29)	IC50 (A549)	IC50 [1]	IC50 (P388)
COc1cc([C@@H]2c3cc4c(cc3C=C3C(=O)OC(=O)[C@H]32)OCO4)cc(OC)c1OC	12000 nM	12000 nM	12000 nM	12000 nM
COc1cc([C@@H]2c3cc4c(cc3[C@H](O)[C@H]3COC(=O)[C@H]23)OCO4)cc(OC)c1OC [PODOFILOX]	12 nM	–	–	–
COC(=O)[C@@H]1C(C=O)=Cc2cc3c(cc2[C@H]1c1cc(OC)c(OC)c(OC)c1)OCO3 [PODOPHYLLIC ALDEHYDE]	–	–	230 nM	–
CCCCCCNC(=O)C1=Cc2cc3c(cc2[C@@H](c2cc(OC)c(OC)c(OC)c2)[C@@H]1C(=O)OC)OCO3	1900 nM	1900 nM	–	1900 nM
COC(=O)[C@@H]1C(C(=O)Nc2ccccc2)=Cc2cc3c(cc2[C@H]1c1cc(OC)c(OC)c(OC)c1)OCO3	1900 nM	1900 nM	–	1900 nM
COC(=O)[C@@H]1C(C(=O)Nc2cc(OC)c(OC)c(OC)c2)=Cc2cc3c(cc2[C@H]1c1cc(OC)c(OC)c(OC)c1)OCO3	1700 nM	1700 nM	–	1700 nM
CCCCCCNC(=O)c1cc2cc3c(cc2c(-c2cc(OC)c(OC)c(OC)c2)c1C(=O)NCCCCCC)OCO3	2000 nM	2000 nM	–	2000 nM
COc1cc([C@@H]2c3cc4c(cc3C=C(C=O)[C@H]2CO)OCO4)cc(OC)c1OC	–	–	250 nM	–
COC(=O)[C@@H]1C(C(=O)Nc2ccc(C)cc2)=Cc2cc3c(cc2[C@H]1c1cc(OC)c(OC)c(OC)c1)OCO3	1900 nM	1900 nM	1900 nM	1900 nM
COC(=O)[C@@H]1C(/C=N/O)=Cc2cc3c(cc2[C@H]1c1cc(OC)c(OC)c(OC)c1)OCO3	–	–	2300 nM	–
COc1cc([C@H]2C3=C(Cc4cc5c(cc42)OCO5)C(O)OC3=O)cc(OC)c1OC (stereo partly drawn)	1200 nM	1200 nM	–	1200 nM
COC(=O)[C@@H]1C(C(=O)O)=Cc2cc3c(cc2[C@H]1c1cc(OC)c(OC)c(OC)c1)OCO3	> 20000 nM	> 20000 nM	> 20000 nM	> 20000 nM
COC(=O)[C@@H]1C(C(=O)OC(C)=O)=Cc2cc3c(cc2[C@H]1c1cc(OC)c(OC)c(OC)c1)OCO3	10000 nM	10000 nM	10000 nM	10000 nM
COC(=O)C1=Cc2cc3c(cc2[C@@H](c2cc(OC)c(OC)c(OC)c2)[C@@H]1C(=O)OC)OCO3	5100 nM	5100 nM	5100 nM	5100 nM
COC(=O)[C@@H]1C(C#N)=Cc2cc3c(cc2[C@H]1c1cc(OC)c(OC)c(OC)c1)OCO3	2400 nM	2400 nM	2400 nM	–
COc1cc(-c2c3c(cc4cc5c(cc24)OCO5)C(=O)N(CCO)C3=O)cc(OC)c1OC	2200 nM	2200 nM	–	2200 nM
COc1cc([C@@H]2c3cc4c(cc3C=C(C(=O)O)[C@H]2C(=O)O)OCO4)cc(OC)c1OC	> 20000 nM	> 20000 nM	> 20000 nM	> 20000 nM
COc1cc([C@@H]2c3cc4c(cc3C=C3C(=O)OC[C@H]32)OCO4)cc(OC)c1OC	> 20000 nM	> 20000 nM	> 20000 nM	> 20000 nM
